A selection: hits, their analogues and other compounds. The true share with any hit is near 4.3%.
FLuc inh counter – firefly luciferase enzyme inhibitors, primary screen, artefact control for luciferase-based inhibitor screens, biochemical, luminescence, ATPLite | Luciferin 4-monooxygenase (Photinus pyralis), P08659 | actives 1.5% (n = 200,000) | inhibition, % at 10 µM | 10 min | AID 1006, 2008;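 active means inhibition above about 50% when tested at 10 µM, limit read from the data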
Target sequence (P08659 whole entry, looked up): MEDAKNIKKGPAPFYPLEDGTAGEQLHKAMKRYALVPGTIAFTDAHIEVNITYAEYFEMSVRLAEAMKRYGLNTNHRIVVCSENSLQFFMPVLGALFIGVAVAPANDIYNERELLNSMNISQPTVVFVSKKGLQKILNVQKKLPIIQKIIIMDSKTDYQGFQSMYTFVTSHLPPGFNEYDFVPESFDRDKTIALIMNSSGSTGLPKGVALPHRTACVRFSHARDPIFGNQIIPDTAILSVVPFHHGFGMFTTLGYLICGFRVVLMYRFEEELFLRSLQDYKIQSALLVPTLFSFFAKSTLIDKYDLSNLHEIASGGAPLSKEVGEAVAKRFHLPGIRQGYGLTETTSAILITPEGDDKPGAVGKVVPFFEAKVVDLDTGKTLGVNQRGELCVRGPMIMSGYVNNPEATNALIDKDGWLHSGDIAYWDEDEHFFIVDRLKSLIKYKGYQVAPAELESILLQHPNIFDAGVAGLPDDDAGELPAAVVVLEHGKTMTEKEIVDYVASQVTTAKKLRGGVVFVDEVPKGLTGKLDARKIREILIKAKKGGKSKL
NF-kB expr up – activators of NF-kB expression in neurons, primary screen, cell-based, HTS. actives 1.6% (n = 190,000). human neuronal cells, NF-kB reporter expression; stronger effect = higher value. fold change at 12.5 µM; in the data active means fold change above about 3.3
sdo1 growth – growth rescue of sdo1-depleted yeast, primary screen, S. cerevisiae, bone marrow failure model. actives 0.21% (n = 140,000). AID 817, 2007. z-score at 10 µM. S. cerevisiae sdo1-depleted JHY4D growth rescue, OD600 30 h; stronger effect = higher value; pdr5 snq2 efflux-pump mutant strain;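 active means z-score above 3 at both the 24 hr and the 30 hr optical density reads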;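 further: z-score against mean and SD of all compound wells on the same plate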
FLuc stim CS – FLuc activators, initial screening, artefact control for FLuc-dependent activation tests, biochemical, ATPlite luminescence | Luciferin 4-monooxygenase (Photinus pyralis), P08659 | ATPlite luciferase biochemical, 10 min; 0 = ATP-free wells, 1 = DMSO control | activation factor at 10 µM | 200,000 tested, under 10 active | AID 1027, 2008;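 active means luciferase activation factor, scaled between plate controls, of at least 2 with compound at 10 µM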
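Material: Luciferase/luciferin reagent mix | Doses: Test compounds dosed from 2 mM stocks in 100% DMSO | Timing: 10 min incubation after luciferase reagent addition, room temperature | Measured by: Luminescence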
STAT1 activator – STAT1 signaling activators, primary screen, cell-based, HTS, luciferase reporter; NIH 3T3 STAT1-luciferase reporter, IFN-gamma, luminescence; 100% = IFN-gamma alone, no compound; activation (% of control), % at 5.5 µM; actives 2.6% (n = 200,000);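 active means activation above the screen-wide mean activation plus 3 SD, cut at about 130% in these data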;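 further: raw ratio to IFN-gamma control signal so 100% means no change and 0% no light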
APP 5'UTR act – activators of APP 5'UTR luciferase reporter, primary screen, SH-SY5Y cells | SH-SY5Y APP 5'UTR luciferase reporter, luminescence; zero percent = DMSO vehicle wells | activation, % at 2 µM | actives 1% (n = 190,000);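 active means activation above a set limit, based on mean plus 3 SD of controls, cut at about 140% in these data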
sdo1 rescue conf – SDO1-depleted yeast growth rescue, concentration-response, diseases of bone marrow failure, JHY4D, OD600. actives 44% (n = 440). AID 949, 2007. shares compounds with sdo1 growth. S. cerevisiae JHY4D (SDO1-depleted) growth rescue, 30 h; stronger effect = higher value; efflux-deficient strain, SNQ2 and PDR5 mutated. OD recovery (no concentration beside the values);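 active means yeast growth recovered at 30 hours, either rising with dose fitted slope above 0.001 or with average optical density gain above 0.07, some results past the limit were not filed as active; inactive means growth falling with dose or no effect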;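 further: gain in OD600 from 0 h to 30 h averaged across all seven doses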
Starred values were filed as active, the others as inactive; x = no result given.

SMILES | FLuc inh counter | NF-kB expr up | sdo1 growth | FLuc stim CS | STAT1 activator | APP 5'UTR act | sdo1 rescue conf
CC(C(=O)NC1CCCC1)N(C(=O)c1snc(C(N)=O)c1N)c1ccc2c(c1)OCCO2 (configuration not stated) | -7 | 1.2 | 14* | 1.1 | 101 | -20 | 0.08*
COC(=O)c1ccccc1NC(=S)NC(=O)CC(C)C | -8 | 0.85 | 5.6* | 1.1 | 102 | 16 | 0.063
N/C(=N\OC(=O)c1cccnc1)c1ccc(Cl)cc1Cl | 6 | 1.1 | x | 0.9 | 128 | 24 | x
COc1ccc(CCNC(=O)CC(NS(=O)(=O)c2ccc(NC(C)=O)cc2)C(C)C)cc1OC (configuration not stated) | -10 | 1 | 2.3 | 1.1 | 100 | -5 | 0.084
O=C(c1noc2c1CCc1ccccc1-2)N1CCc2ccccc2C1 | 4 | 1.4 | -1.9 | 1 | 104 | -2 | x
COc1ccc(NC(=O)c2ccc(-n3cccn3)nc2)cc1 | -4 | 1.3 | 0.85 | 1 | 107 | -12 | 0.098
Cc1nn(-c2ccccc2)c(N)c1C(O)(C(F)(F)F)C(F)(F)F | -6 | 0.93 | 2.8 | 1.1 | 93 | -3 | x
COC(=O)C(O)(CC(=O)Nc1ccccc1OC)C(F)(F)F (configuration not stated) | -4 | 1 | 0.76 | 1 | 101 | -17 | x
Cc1nc2ncnn2c(C)c1CCC(=O)N1CCOCC1 | -8 | 1.1 | 5.1* | 1.1 | 94 | -2 | 0.098*
Cc1c(C(=O)NC2CCCc3ccccc32)oc2ccc(S(=O)(=O)N3CCCCC3)cc12 (configuration not stated) | 0 | 1.2 | 9.3* | 1 | 98 | -5 | 0.092*
CCOc1ccc(C(=O)NC(=S)Nc2ccccc2OC)cc1[N+](=O)[O-] | -6 | 1.4 | 1.5 | 1.1 | 101 | -8 | 0.077*
Fc1ccc(CSc2nnc(-c3cccnc3)o2)cc1 | 1 | 1.8 | x | 1 | 104 | -33 | x
COc1ccc(C(=O)OCC(=O)Nc2cc(C)c(C)cc2[N+](=O)[O-])cc1 | -2 | 1.1 | 2.3 | 1 | 108 | -9 | 0.043
COc1cc(OC)c(OC)cc1CNCCSc1nnnn1C | -9 | 1 | x | 1.1 | 106 | 9 | x
CCn1c(N)c(C(=O)NCc2ccc3c(c2)OCO3)sc1=S | -6 | 1.1 | 2.2 | 1.1 | 96 | 5 | 0.059
CCOC(=O)c1nsnc1NCCSC(=N)N | -7 | 1.5 | 6.2* | 1.1 | 96 | -5 | 0.094*
COC(=O)c1cccc(NC(=O)c2ccc3c(c2)C(=O)N(CC2CCCO2)C3=O)c1 (configuration not stated) | 7 | 0.97 | 0.98 | 0.9 | 101 | 1 | 0.034
C=C(C)COc1ccc(-c2nc(N)ncc2Oc2ccc(OC)cc2)c(O)c1 | -2 | 1.2 | 3.5* | 1 | 99 | -8 | 0.035
CCOCCOC(=O)C(C)Oc1ccc(Oc2ncc(Cl)cc2Cl)cc1 (configuration not stated) | -7 | 1.4 | 6.9* | 1.1 | 102 | -15 | 0.11*
COc1ccccc1OCc1ccc(C(=O)NCCN(C)C)o1 | 5 | 1 | 2.7 | 1 | 103 | 4 | 0.097*
Cc1ccccc1OCC(=O)N/N=C/c1ccc2c(c1)OCCO2 | 19 | 1.3 | 0.46 | 0.8 | 107 | x | x
CCCC(=O)Nc1nc2ccc3nc(C)sc3c2s1 | -7 | 2.1 | -1.5 | 1.1 | 125 | 21 | x
CCOc1ccc(CCN2C(=O)C3C4C=CC(C4)C3C2=O)cc1OCC (configuration not stated) | -4 | 1.3 | 0.85 | 1 | 96 | 7 | 0.069
O=C(C(c1ccccc1)c1ccccc1)N(Cc1ccco1)C1CCS(=O)(=O)C1 (configuration not stated) | -9 | 1.1 | 16* | 1.1 | 96 | 2 | 0.089*
Cc1cc(N2CCOCC2)ccc1/C=C1\SC(=O)N(C(C)C)C1=O | 36 | 0.71 | -0.94 | 0.6 | 120 | 16 | x
SMILES | FLuc inh counter | NF-kB expr up | sdo1 growth | FLuc stim CS | STAT1 activator | APP 5'UTR act | sdo1 rescue conf
Cn1c(N)c(C(=O)COC(=O)c2cc(C3CC3)nc3ccccc23)c(=O)n(Cc2ccccc2)c1=O | -4 | 1.2 | -0.04 | 1 | 107 | -2 | x
COc1ccc(CCNC(=O)Cc2ccc(OCc3ccccc3)c(OC)c2[N+](=O)[O-])cc1OCc1ccccc1 | -2 | 0.87 | -0.43 | 1 | 84 | 14 | x
O=C(Nc1cccc(Cl)c1)NC1CC2CCC(C1)N2Cc1cccs1 (configuration not stated) | -6 | 1 | x | 1.1 | 99 | 1 | x
COCCCNC(=O)CSC1=Nc2ccccc2C2=NC(c3ccccc3)C(=O)N12 (configuration not stated) | -8 | 1 | x | 1.1 | 92 | -18 | x
COc1ccc(/C=N/NC(=O)CSCC(=O)Nc2ccccc2)cc1OC | 1 | 1.1 | 1.9 | 1 | 107 | -9 | x
COc1cc2c(cc1NC(=O)c1cccc([N+](=O)[O-])c1)oc1ccccc12 | 3 | 1.1 | 3* | 1 | 106 | 6 | 0.04
CCN(CC)S(=O)(=O)c1cc(C(=O)Nc2cccnc2)ccc1Cl | 1 | 0.85 | 3.3* | 1 | 105 | -13 | 0.093*
O=C(CCSCCc1ccncc1)NCCCN1CCOCC1 | -7 | 1.9 | 2.6 | 1.1 | 101 | 3 | 0.1*
COc1ccc(C2=NN(C3=NN=C(N)Cc4ncnn43)C(O)(C(F)(F)F)C2)cc1 (configuration not stated) | 3 | 1.3 | x | 1 | 108 | -16 | x
CCOC(=O)N1CCN(c2cc(NCCC(=O)O)c3c4c(onc24)-c2ccccc2C3=O)CC1 | 17 | 0.59 | 0.03 | 0.8 | 104 | 7 | x
O=C(Nc1ccc2c(c1)OCCO2)C1CCCN(S(=O)(=O)Cc2ccccc2)C1 (configuration not stated) | 10 | 0.8 | 0.62 | 0.9 | 105 | -16 | x
CC(=O)c1ccc(NC(=O)/C(=C\c2ccccc2)NC(=O)/C=C/c2ccccc2)cc1 | -6 | 0.69 | -0.26 | 1.1 | 111 | 11 | x
Cc1nn(Cc2ccc(Cl)cc2)c(C)c1NC(=O)CSc1n[nH]c(C)c1[N+](=O)[O-] | -5 | 0.76 | 12* | 1 | 93 | -3 | 0.06*
Cc1cc(NS(=O)(=O)c2ccc(NC(=S)NC(=O)c3ccccc3)cc2)no1 | -4 | 1.4 | 2.1 | 1 | 104 | 25 | 0.069
O=C1/C(=C/c2cccnc2)CCc2c1[nH]c1ccccc21 | 11 | x | x | 0.9 | 103 | 76 | x
Cc1oc(-c2ccccc2F)nc1CN1CCC(C(=O)NCCC2=CCCCC2)CC1 | -4 | 0.49 | 0.71 | 1 | 97 | 2 | x
COc1ccc(/C=N/NC(=S)NC2CCS(=O)(=O)C2)cc1 (configuration not stated) | 4 | 1.1 | 11* | 1 | 105 | -2 | 0.062
CCOC(=O)c1cnn(Cc2ccccc2)c1N | 0 | 1.2 | 6.1* | 1 | 98 | -8 | 0.066
